From PubChem BioAssay
A selection: hits, their analogues and other compounds. The true share with any hit is near 8.2%.
SF-1 act: SF-1 (human) activation | actives 1.9% (n = 65,000) | AID 522 | activation, % at 10 µM | Q13285 | CHO-K1 Gal4-SF-1 LBD luciferase reporter; % increase over DMSO SF-1-specific signal;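 active means activation above the mean activation of all tested compounds plus 3 SD, cut at about 50% in these data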
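Material: Transient Gal4-SF-1 LBD reporter, CHO-K1 | Input: 4,000 cells/well | Dosing: One dose, 10 µM compound, 1% DMSO | Incubation: 20 h compound treatment, 37 °C | Detection: SteadyLite luciferase luminescence | Evaluation: Percent activation relative to DMSO median and mock-transfected background | Benchmarks: DMSO-treated SF-1-transfected cells as negative, DMSO-treated mock-transfected cells lacking SF-1 as background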
M1 antagonist: blocks the rat M1 muscarinic receptor response to acetylcholine; P08482; CHO-M1 cells, Fluo-4 calcium, ACh EC80 antagonist mode; hits give low values; B-score at 10 µM; actives 3.4% (n = 64,000);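 active means calcium fluorescence response, raw or row-and-column corrected B-score, differing from the plate sample mean either way at a set confidence level, mostly lower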
RORA act: RORA (human) activation. CHO-K1 Gal4-RORA LBD luciferase reporter, luminescence; percent increase over mock-subtracted basal signal. activation, % at 10 µM. P35398. actives 1.5% (n = 65,000);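 active means activation above the mean of all tested compounds plus 3 SD, cut at about 49% in these data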;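 further: 0% = DMSO-treated RORA cells and 100% = added signal equal to DMSO minus mock-transfected cells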
HePTP inhibitor: inhibitors of human HePTP phosphatase; P35236; recombinant HePTP phosphatase activity, OD absorbance; inhibition, % at 20 µM; actives 0.64% (n = 110,000); AID 521; in the data active means inhibition above about 50%;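 further: plate controls were vehicle for no effect and reference inhibitor for full effect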
Target sequence (P35236 whole entry, looked up): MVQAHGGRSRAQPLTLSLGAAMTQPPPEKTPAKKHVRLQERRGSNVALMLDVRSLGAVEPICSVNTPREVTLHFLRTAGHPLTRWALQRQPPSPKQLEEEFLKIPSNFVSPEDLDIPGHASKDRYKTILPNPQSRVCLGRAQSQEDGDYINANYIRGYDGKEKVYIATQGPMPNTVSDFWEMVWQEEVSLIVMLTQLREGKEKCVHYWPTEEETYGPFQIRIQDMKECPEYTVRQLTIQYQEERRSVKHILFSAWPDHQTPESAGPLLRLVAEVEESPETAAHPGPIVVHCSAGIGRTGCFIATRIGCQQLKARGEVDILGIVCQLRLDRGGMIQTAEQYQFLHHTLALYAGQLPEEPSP
D1 allo mod: allosteric modulators of human D1 dopamine receptor; HEK293 D1, CRE-luciferase, dopamine EC30 potentiation; actives deviate in either direction; actives 5.9% (n = 58,000); B-score at 10 µM;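 active means luminescence count or its row- and column-corrected plate score outside the 99.7% band of the plate's sample wells, on either side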
M1 ag: agonists of M1 muscarinic receptor; actives 3% (n = 64,000); B-score at 10 µM; CHO-M1 cells, Fluo-4 calcium fluorescence, agonist mode; hits give high values;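 active means fluorescence rise, raw or as B-score row- and column-corrected plate score, outside the 99.7% band of its plate's samples, either direction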
The depositor's hits bear a star; nt = no result shown.

SMILES | SF-1 act | M1 antagonist | RORA act | HePTP inhibitor | D1 allo mod | M1 ag
c1ccc2c(c1)OCC(c1csc(C3COc4ccccc4O3)n1)O2 (stereo not given) | nt | nt | nt | 2 | nt | nt
CCc1ccc(C(=O)NCc2cccs2)s1 | 70* | 0.27 | 10 | -3 | 0.23 | -0.095
COc1ccc2c(c1)c(CCN1C(=O)c3ccccc3C1=O)cn2C(=O)c1ccco1 | 0 | 0.021 | 21 | -4 | 0.57 | 1.2
C=CCc1cccc2cc(C(=O)Nc3ccc(OCC)cc3)c(=O)oc12 | nt | nt | nt | 9 | nt | nt
CCN1CC2=C(OC(N)=C(C#N)C2c2ccccc2)/C(=C\c2ccccc2)C1 (stereo not given) | -8 | -1.2 | -9 | 2 | nt | 5.3
CCOC(=O)CSc1nc2cc(C)ccc2cc1C#N | 85* | 0.13 | 71* | -3 | -1 | -0.42
Cc1nc(Nc2nc3ccccc3o2)nc2c1CCC2 | -41 | -0.54 | -31 | 8 | -6.1* | 1.5
COc1ccc(CNc2ccc(-c3ccc(OC)cc3)nn2)cc1 | 80* | -0.26 | 40 | 6 | nt | 0.13
c1ccc(CSc2ncn(-c3ccccc3)n2)cc1 | 81* | -0.13 | 48 | -1 | 1.4 | 0.63
Cc1ccccc1N(C=O)C(=O)C1C(C)C2C=CC1C21CC1 (stereo not given) | nt | nt | nt | 105* | nt | nt
O=C(Nc1ccc(N2CCCC2)c(Cl)c1)c1ccco1 | 9 | -0.45 | 17 | -12 | -4* | 1.2
COc1ccc(NC(=O)c2cnc3n(c2=O)CCS3)cc1OC | 9 | 0.91 | 15 | 5 | 0.53 | -0.17
Cn1c(SCc2ccc(F)cc2)nnc1-c1ccccn1 | 64* | 0.22 | 28 | 5 | -0.33 | -0.56
Cn1c(CCNC(=O)c2ccco2)nc2cc(NC(=O)c3ccco3)ccc21 | 28 | 0.19 | 34 | 2 | 0.055 | 0.079
O=C(c1ccco1)N1CCN(C(=O)c2cccc3c2C(=O)N(C2CCCCC2)C3)CC1 | -12 | nt | -8 | 4 | -3.4* | nt
O=C(CSc1ncn(-c2ccccc2)n1)c1cccs1 | 41 | -2.4 | 49* | -7 | 0.38 | -0.026
O=C(CSc1ccccc1)Nc1ccc(S(=O)(=O)NCC2CCCO2)cc1 (stereo not given) | -5 | 0.035 | -12 | -1 | 0.13 | 0.024
O=C(c1cc2ccccc2o1)c1nc2c(n1O)CCCCC2 | 44 | 0.43 | 56* | -10 | -0.84 | -0.25
CCOC(=O)c1ccc(NC(=O)c2cnccn2)cc1 | 23 | -0.5 | 37 | 8 | 0.0094 | -0.53
Cc1nnc2ccc(N3CCCC3)nn12 | 2 | 0.49 | -2 | 4 | -0.21 | -0.3
CCSc1nnc(NC(=O)c2ccco2)s1 | 22 | 0 | 53* | 6 | -0.31 | -0.93
O=C(O)c1cccc(NC2=C(Cl)C(=O)N(c3ccc(Cl)cc3)C2=O)c1 | nt | nt | nt | 104* | nt | nt
COc1ccc(C(NC(=O)Cc2ccccc2)c2ccc(OC)cc2)cc1 | nt | nt | nt | 4 | nt | nt
O=C(Nc1nc(-c2cccs2)c(-c2ccccc2)s1)c1ccco1 | -2 | 0.43 | -20 | 4 | nt | 0.45
COc1ccc(N2CCN(C(=O)c3ccc4nc(N5CCCCC5)sc4c3)CC2)cc1 | 31 | 0.24 | 68* | -3 | 1.3 | 0.27
SMILES | SF-1 act | M1 antagonist | RORA act | HePTP inhibitor | D1 allo mod | M1 ag
Cc1cc2c(cc1C)NC(c1c(C)n(C)n(-c3ccccc3)c1=O)C1=C(CC(C)(C)CC1=O)N2 (stereo not given) | 62* | -0.38 | 36 | nt | -0.56 | 47*
Cc1cc2c(c(=O)o1)C(Cc1ccccc1)C(C#N)=C(N)O2 (stereo not given) | -5 | 0.39 | 4 | 9 | 0.12 | 0.035
Cc1ccc(C)n1-n1c(C)nc2scc(-c3cccs3)c2c1=O | -12 | -0.72 | -21 | 10 | 1.9 | -0.075
CCN(CC)c1ccc(NC(=O)CSc2nc(C)cc(=O)[nH]2)cc1 | -13 | -0.81 | 16 | 1 | nt | -0.09
COc1ccccc1N=c1scc(-c2ccc3c(c2)NC(=O)CO3)n1CC1CCCO1 (stereo not given) | -7 | -0.27 | -4 | 5 | -2.8* | 2.8
COc1cc2c(cc1NC(=O)C1CCCO1)oc1ccccc12 (stereo not given) | 78* | 0.48 | 58* | -3 | nt | -0.083
CCOC(=O)c1ccc(N2NC(=O)/C(=C/c3ccc(C=O)cc3)C2=O)cc1 | nt | nt | nt | 96* | nt | nt
Cc1nc2oc3c(NCc4ccccc4)ncnc3c2c2c1COC(C)(C)C2 | 22 | 2.1 | -27 | 1 | 8.5* | -0.21
COc1ccccc1CC1CC(=O)N(c2cccc(Cl)c2C)C1=O (stereo not given) | nt | nt | nt | 7 | nt | nt
Cn1c(Sc2nc3ccccc3n2C)nc2ccccc21 | -19 | -0.0065 | -13 | 12 | 0.38 | 0.11
COc1ccc(C2=CC(c3ccc(F)cc3)n3nnnc3N2)cc1 (stereo not given) | 6 | 0.22 | -8 | 5 | nt | 0.53
c1coc(-c2nc(-c3ccncc3)no2)c1 | 50* | 1.2 | 48 | 6 | nt | 0
O=[N+]([O-])c1cccc2c1NC(c1ccc(Cl)cc1)C1CC=CC21 (stereo not given) | nt | nt | nt | 104* | nt | nt
CCn1c(C(=O)OC)cc2c1ccn2-c1ccc(F)cc1 | 53* | -0.00049 | 60* | 0 | -0.1 | -0.54
CCCn1c(C)cc(C(=O)CSc2nnc3n(CCC)c(=O)c4ccccc4n23)c1C | 2 | 0.39 | -17 | 12 | -1.5 | -0.81
O=C(Nc1ccc2c(c1)CCC2)C1CCCN(c2ncccn2)C1 (stereo not given) | 69* | 0.21 | 31 | 2 | 0.11 | 1.2
CC(C)c1[nH]nc2c1C(c1cccnc1)C(C#N)=C(N)O2 (stereo not given) | 24 | 0.96 | -12 | 0 | -0.53 | -0.4
O=C(Nc1nc(-c2ccccc2)cs1)c1cccs1 | 18 | -0.87 | 57* | 3 | -0.21 | 0.68
O=C(NCc1ccccn1)Nc1cccc(Cl)c1 | 63* | -0.13 | 38 | -3 | -0.13 | 0.71
CN(C(=O)c1cccnc1)c1nnc(-c2ccccn2)s1 | 70* | -0.23 | 39 | 7 | -0.4 | -1
O=C(CCCCn1c(=O)c2ccccc2n(Cc2ccc(F)cc2)c1=O)NCc1ccco1 | 42 | nt | 37 | -2 | nt | nt
CCOC(=O)c1cnc2ccc(Br)cc2c1NCCO | nt | -0.017 | nt | -12 | 2 | 0.41
O=C(Nc1ccc(-c2nc3ccccc3o2)cc1)C1CCCO1 (stereo not given) | 11 | -0.7 | 38 | 9 | -5.2* | -1
CCn1c(-c2ccc(N(C)C)cc2)nc2ccccc21 | 19 | -0.96 | 88* | 3 | -4.9* | -0.57
CCOC(=O)c1oc2ccccc2c1NC(=O)COc1cccc(OC)c1 | -4 | 0.38 | 2 | -13 | nt | 1.1
CC(C)OC(=O)c1ccc(NC(=O)C2C3CC4OC(=O)C2C4C3)cc1 (stereo not given) | 56* | -0.14 | 30 | -1 | -0.04 | 0.18
COc1ccc(Cl)cc1C(=O)NC(c1ccccc1)c1ccccc1 | nt | nt | nt | 7 | nt | nt
CN(C)S(=O)(=O)N1CCN(CC(O)COc2ccc(C(=O)c3ccccc3)cc2)CC1 (stereo not given) | 5 | -0.62 | -28 | 2 | -0.72 | -0.93
COc1cc(C2CC(=O)Nc3c2ccc2ccccc32)ccc1O (stereo not given) | nt | nt | nt | 2 | nt | nt
FC(F)(F)c1cc(-c2ccco2)nc(-n2nnc3ccccc32)n1 | -1 | -0.18 | -4 | 0 | 3.5 | 1.9
